Source: ChEMBL document CHEMBL2010797, “Exploring aigialomycin d and its analogues as protein kinase inhibitors for cancer targets” (ACS Med Chem Lett, 2011)

Experiments:
[1] = target: Cyclin-dependent kinase 2/cyclin A (Homo sapiens) (UniProt P24941+P20248+P78396); assay: Inhibition of CDK2/cyclin A using 5-FAM-GGGPATPKKAKKL-COOH as substrate at 10 uM after 1 hr by IMAP assay; format: protein-complex assay
Summary of the method: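 IMAP fluorescence-polarization enzyme assay on CDK2/cyclin A, testing competition at the ATP site. Compounds tested at 10 μM, with purvalanol A at 1 μM as reference. Percent inhibition is the average ± SD of three independent experiments, or the mean of two for some compounds.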

[2] = target: T1, MAP kinase-interacting serine/threonine-protein kinase 2 (Homo sapiens, UniProt Q9HBH9); assay: Inhibition of MNK2 using 5-FAM-TATKSGSTTKNRFVV-NH2 as substrate preincubated for 1 hr prior substrate addition measured after 2 hrs by IMAP assay
Target sequence in this assay (Q9HBH9 whole entry): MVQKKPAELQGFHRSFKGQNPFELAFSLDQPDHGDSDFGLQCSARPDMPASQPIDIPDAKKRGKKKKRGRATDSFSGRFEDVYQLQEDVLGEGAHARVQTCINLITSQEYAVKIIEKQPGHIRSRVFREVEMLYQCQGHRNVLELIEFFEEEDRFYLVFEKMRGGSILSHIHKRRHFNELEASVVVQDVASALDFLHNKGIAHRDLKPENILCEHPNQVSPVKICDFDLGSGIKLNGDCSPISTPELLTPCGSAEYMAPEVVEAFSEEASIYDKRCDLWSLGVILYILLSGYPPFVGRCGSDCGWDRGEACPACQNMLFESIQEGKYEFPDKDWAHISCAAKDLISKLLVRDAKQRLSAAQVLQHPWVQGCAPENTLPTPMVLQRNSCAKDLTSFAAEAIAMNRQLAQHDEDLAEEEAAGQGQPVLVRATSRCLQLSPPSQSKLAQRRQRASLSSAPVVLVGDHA

[3] = target: Cyclin-dependent kinase 1 (Homo sapiens, UniProt P06493); assay: Inhibition of CDK1
[4] = target: Cyclin-dependent kinase 5 (Homo sapiens, UniProt Q00535); assay: Inhibition of CDK5
[5] = target: Cyclin-dependent kinase 2/cyclin A (Homo sapiens, UniProt P24941); assay: Inhibition of CDK2/cyclin A using 5-FAM-GGGPATPKKAKKL-COOH as substrate after 1 hr by IMAP assay; format: protein-complex assay
Summary of the method: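 IMAP fluorescence-polarization assay on CDK2/cyclin A. IC50 taken from dose–response curves, given as average ± SD of three independent experiments, or the mean of two for one compound.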

[6] = target: Tyrosine-protein kinase receptor UFO (Homo sapiens) (UniProt P30530); assay: Inhibition of AXL assessed as enzyme activity at 10 uM relative to control; set-up: scale not given: the % may be the effect or the level left
Summary of the method: (§1)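 Single-point test at 10 μM in a 96-kinase screening panel. Reported as % of a DMSO negative control, where a lower value means stronger inhibition.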

[7] = target: T2, Tyrosine-protein kinase receptor UFO (Homo sapiens, UniProt P30530); assay: Inhibition of AXL
T2 sequence (P30530 whole entry): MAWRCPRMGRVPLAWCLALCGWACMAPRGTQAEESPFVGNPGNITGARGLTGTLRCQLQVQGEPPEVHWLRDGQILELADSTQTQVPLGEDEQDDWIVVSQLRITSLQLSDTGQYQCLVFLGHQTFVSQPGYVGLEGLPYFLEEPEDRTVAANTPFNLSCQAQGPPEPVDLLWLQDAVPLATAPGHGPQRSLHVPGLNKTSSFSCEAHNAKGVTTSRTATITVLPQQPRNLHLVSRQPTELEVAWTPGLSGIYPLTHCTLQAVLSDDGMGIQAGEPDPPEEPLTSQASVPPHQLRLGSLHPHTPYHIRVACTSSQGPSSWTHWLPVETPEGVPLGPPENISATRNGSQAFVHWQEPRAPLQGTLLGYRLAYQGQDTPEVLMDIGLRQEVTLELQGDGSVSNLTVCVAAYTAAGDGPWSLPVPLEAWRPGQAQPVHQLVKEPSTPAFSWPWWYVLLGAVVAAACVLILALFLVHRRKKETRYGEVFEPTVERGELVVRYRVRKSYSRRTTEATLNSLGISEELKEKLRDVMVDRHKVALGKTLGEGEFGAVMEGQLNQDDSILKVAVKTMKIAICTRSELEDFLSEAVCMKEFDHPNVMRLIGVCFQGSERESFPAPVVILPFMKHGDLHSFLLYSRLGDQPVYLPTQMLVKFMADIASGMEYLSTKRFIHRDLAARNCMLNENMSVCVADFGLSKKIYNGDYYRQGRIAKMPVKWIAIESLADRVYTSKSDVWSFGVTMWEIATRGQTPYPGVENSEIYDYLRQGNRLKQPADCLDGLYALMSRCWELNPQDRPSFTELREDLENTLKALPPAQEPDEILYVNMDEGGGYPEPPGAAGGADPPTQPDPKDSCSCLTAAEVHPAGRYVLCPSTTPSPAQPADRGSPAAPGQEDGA

[8] = target: Receptor-type tyrosine-protein kinase FLT3 (Homo sapiens) (UniProt P36888); assay: Inhibition of FLT3 assessed as enzyme activity at 10 uM relative to control; set-up: scale not given: the % may be the effect or the level left; summary of the method: as §1
[9] = target: T3, Receptor-type tyrosine-protein kinase FLT3 (Homo sapiens, UniProt P36888); assay: Inhibition of FLT3
T3 sequence (P36888 whole entry): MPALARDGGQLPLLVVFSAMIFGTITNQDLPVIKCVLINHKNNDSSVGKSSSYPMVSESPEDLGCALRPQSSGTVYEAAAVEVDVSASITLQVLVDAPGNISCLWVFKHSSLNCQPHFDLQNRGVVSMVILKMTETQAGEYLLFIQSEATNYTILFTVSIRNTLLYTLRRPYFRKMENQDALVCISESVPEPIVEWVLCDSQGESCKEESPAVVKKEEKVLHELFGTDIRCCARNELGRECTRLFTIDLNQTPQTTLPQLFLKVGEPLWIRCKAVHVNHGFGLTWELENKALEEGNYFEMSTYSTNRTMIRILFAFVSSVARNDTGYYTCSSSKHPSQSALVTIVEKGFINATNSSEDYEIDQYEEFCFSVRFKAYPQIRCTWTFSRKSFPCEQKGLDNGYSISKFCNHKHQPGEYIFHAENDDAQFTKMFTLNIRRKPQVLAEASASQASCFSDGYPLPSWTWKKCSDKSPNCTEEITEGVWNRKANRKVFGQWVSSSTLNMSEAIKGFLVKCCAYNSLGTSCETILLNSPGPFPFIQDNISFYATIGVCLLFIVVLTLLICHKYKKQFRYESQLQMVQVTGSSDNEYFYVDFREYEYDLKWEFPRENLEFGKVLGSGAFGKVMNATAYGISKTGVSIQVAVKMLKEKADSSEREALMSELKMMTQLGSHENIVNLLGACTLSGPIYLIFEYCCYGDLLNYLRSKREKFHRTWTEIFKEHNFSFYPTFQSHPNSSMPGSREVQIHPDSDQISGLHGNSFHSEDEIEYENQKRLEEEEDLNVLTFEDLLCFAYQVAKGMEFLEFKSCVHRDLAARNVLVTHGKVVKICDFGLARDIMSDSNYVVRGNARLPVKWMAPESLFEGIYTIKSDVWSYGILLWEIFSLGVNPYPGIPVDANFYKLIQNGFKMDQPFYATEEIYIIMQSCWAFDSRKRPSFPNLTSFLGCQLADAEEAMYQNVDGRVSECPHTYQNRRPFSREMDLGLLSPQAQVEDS

[10] = target: T1, MAP kinase-interacting serine/threonine-protein kinase 2; assay: Inhibition of MNK2 assessed as enzyme activity at 10 uM relative to control; set-up: scale not given: the % may be the effect or the level left; summary of the method: as §1
Target sequence in this assay (Q9HBH9 whole entry, looked up): as the sequence (Q9HBH9 whole entry) above

[11] = target: T1, MAP kinase-interacting serine/threonine-protein kinase 2; assay: Inhibition of MNK2
Target sequence in this assay (Q9HBH9 whole entry): as the sequence (Q9HBH9 whole entry) above

[12] = target: T4, Serine/threonine-protein kinase PLK4 (Homo sapiens) (UniProt O00444); assay: Inhibition of PLK4 assessed as enzyme activity at 10 uM relative to control; set-up: scale not given: the % may be the effect or the level left; summary of the method: as §1
T4 sequence (whole entry): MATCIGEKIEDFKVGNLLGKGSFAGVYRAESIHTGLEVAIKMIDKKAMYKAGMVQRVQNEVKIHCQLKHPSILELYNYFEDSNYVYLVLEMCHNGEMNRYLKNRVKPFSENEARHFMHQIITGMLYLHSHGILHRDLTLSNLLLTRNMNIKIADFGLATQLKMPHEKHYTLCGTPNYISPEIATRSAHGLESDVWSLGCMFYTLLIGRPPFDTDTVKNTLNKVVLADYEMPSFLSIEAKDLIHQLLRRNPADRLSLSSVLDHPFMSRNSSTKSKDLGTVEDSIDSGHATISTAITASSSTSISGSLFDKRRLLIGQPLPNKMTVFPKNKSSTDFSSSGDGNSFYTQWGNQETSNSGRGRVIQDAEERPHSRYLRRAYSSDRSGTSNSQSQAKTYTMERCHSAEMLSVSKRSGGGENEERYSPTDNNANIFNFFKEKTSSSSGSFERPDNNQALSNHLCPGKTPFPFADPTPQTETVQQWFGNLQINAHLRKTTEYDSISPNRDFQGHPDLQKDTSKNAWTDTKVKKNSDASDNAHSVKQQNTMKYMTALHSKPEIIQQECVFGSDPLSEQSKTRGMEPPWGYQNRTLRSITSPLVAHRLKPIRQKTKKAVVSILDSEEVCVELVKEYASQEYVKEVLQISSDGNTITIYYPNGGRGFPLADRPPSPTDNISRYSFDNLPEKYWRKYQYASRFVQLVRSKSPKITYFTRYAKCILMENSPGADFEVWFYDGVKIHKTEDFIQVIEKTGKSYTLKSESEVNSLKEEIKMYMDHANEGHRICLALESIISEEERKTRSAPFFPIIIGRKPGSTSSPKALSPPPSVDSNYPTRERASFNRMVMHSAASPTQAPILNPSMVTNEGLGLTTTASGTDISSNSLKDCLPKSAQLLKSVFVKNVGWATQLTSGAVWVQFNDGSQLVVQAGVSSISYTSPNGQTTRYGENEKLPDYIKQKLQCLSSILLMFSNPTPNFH

[13] = target: T5, Serine/threonine-protein kinase PLK4 (Homo sapiens, UniProt O00444); assay: Inhibition of PLK4
T5 sequence (O00444 whole entry): T4 sequence (whole entry)

[14] = target: T6, Protein kinase C epsilon type (Homo sapiens) (UniProt Q02156); assay: Inhibition of PRKCE assessed as enzyme activity at 10 uM relative to control; set-up: scale not given: the % may be the effect or the level left; summary of the method: as §1
T6 sequence (whole entry): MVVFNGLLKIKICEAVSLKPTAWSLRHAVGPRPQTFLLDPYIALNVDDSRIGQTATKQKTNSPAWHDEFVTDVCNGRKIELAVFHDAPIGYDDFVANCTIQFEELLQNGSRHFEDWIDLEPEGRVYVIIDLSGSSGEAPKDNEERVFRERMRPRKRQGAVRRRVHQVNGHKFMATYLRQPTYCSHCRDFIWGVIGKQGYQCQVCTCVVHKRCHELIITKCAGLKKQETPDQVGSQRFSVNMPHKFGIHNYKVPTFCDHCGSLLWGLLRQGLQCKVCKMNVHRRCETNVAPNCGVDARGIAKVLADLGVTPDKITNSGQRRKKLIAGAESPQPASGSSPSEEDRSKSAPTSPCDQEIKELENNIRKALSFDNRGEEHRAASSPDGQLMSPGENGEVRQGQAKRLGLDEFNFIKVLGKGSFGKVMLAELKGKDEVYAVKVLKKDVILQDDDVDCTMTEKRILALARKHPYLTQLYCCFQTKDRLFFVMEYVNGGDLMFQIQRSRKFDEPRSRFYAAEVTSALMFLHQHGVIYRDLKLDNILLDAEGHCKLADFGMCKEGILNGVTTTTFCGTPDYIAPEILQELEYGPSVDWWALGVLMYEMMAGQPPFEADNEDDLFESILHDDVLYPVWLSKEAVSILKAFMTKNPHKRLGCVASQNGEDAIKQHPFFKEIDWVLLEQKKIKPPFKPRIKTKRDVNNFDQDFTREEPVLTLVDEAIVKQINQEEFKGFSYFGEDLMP

[15] = target: T7, Protein kinase C epsilon type (Homo sapiens, UniProt Q02156); assay: Inhibition of PRKCE
T7 sequence (Q02156 whole entry): T6 sequence (whole entry)

[16] = target: MAP kinase-interacting serine/threonine-protein kinase 1 (Homo sapiens, UniProt Q9BUB5); assay: Inhibition of MNK1
[17] = Inhibition of MEK

MAP kinase-interacting serine/threonine-protein kinase 1, sequence (Q9BUB5 whole entry): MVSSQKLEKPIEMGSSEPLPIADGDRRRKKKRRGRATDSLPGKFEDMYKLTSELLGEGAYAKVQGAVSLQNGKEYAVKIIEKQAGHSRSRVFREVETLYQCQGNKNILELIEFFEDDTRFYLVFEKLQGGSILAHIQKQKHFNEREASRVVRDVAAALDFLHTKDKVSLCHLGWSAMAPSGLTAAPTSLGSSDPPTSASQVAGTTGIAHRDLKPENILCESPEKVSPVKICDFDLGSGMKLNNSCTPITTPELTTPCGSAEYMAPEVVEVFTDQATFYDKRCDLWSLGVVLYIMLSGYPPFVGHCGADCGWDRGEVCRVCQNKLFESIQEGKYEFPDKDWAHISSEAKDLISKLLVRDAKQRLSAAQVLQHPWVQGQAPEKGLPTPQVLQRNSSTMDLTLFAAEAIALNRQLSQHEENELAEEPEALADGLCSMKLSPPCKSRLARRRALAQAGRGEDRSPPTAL
Cyclin-dependent kinase 5, sequence (Q00535 whole entry): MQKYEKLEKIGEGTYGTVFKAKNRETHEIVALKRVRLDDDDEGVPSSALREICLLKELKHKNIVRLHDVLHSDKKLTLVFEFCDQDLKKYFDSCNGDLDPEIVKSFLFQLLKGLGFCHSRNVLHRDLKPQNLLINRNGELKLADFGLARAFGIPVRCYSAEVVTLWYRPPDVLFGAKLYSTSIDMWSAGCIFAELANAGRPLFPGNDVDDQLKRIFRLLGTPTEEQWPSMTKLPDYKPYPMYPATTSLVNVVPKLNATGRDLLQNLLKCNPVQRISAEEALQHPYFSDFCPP
Cyclin-dependent kinase 1, sequence (P06493 whole entry): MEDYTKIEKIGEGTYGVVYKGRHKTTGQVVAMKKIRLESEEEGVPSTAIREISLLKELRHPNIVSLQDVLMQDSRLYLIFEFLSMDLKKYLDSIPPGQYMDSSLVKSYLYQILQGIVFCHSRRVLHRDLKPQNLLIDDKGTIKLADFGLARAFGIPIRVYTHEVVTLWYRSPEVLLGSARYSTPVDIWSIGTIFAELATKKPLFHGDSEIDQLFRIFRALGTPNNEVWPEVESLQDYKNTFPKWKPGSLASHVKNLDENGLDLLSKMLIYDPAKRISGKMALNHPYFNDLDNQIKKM

Compound: C[C@H]1CCC[C@@H](O)[C@@H](O)CCCCc2cc(O)cc(O)c2C(=O)O1
- inhibition [1]: 16%
- IC50 [2]: > 10 µM

Compound: C[C@H]1C/C=C/[C@@H](O)[C@@H](O)CCC(O)Cc2cc(O)cc(O)c2C(=O)O1 (mixture of isomers)
- inhibition [1]: 8%
- IC50 [2]: > 10 µM

Compound: C[C@H]1CCC[C@@H](O)[C@@H](O)CCC(O)Cc2cc(O)cc(O)c2C(=O)O1 (mixture of isomers)
- inhibition [1]: 6%
- IC50 [2]: > 10 µM

Compound: C[C@H]1CCC[C@@H](O)[C@@H](O)CC/C=C/c2cc(O)cc(O)c2C(=O)O1
- inhibition [1]: 25%
- IC50 [2]: 1.35 µM

Compound: C[C@H]1CCC[C@@H](O)[C@@H](O)CCC(=O)Cc2cc(O)cc(O)c2C(=O)O1
- inhibition [1]: 17%
- IC50 [2]: > 10 µM

Compound: C[C@H]1C/C=C/[C@H]2OC(C)(C)O[C@H]2CC/C=C/c2cc(O)cc(O)c2C(=O)O1
- inhibition [1]: 19%
- IC50 [2]: 0.58 µM

Compound: COc1cc(O)cc2c1C(=O)O[C@@H](C)CCC[C@@H](O)[C@@H](O)CC/C=C/2
- inhibition [1]: 10%
- IC50 [2]: > 10 µM

Compound: C[C@H]1C/C=C/[C@@H](O)[C@@H](O)CCC(=O)Cc2cc(O)cc(O)c2C(=O)O1
- inhibition [1]: 21%
- IC50 [2]: > 10 µM

Compound: C[C@H]1C/C=C/[C@@H](O)[C@@H](O)CC/C=C/c2cc(O)cc(O)c2C(=O)O1 [AIGIALOMYCIN D]
- IC50 [3]: 6 µM
- IC50 [4]: 6 µM
- inhibition [1]: 55%
- IC50 [5]: 21 µM
- Activity [6]: 4.7%
- Kd [7]: 1 µM
- Activity [8]: 7.1%
- Kd [9]: 0.3 µM
- Activity [10]: 0.15%
- Kd [11]: 0.16 µM
- Activity [12]: 9.6%
- Kd [13]: 0.26 µM
- Activity [14]: 7.2%
- Kd [15]: 12 µM
- IC50 [2]: 0.45 µM
- IC50 [16]: 40 µM

Compound: COc1cc(O)c2c(c1)CCC[C@H](O)[C@H](O)C(=O)/C=C\C[C@H](C)OC2=O
- INH [17]: 4 nM
